How the values were obtained:
Rattus norvegicus [1] = assay: The compound was tested in vivo for the inhibition of cholesterol biosynthesis in chow-fed rats.; type: functional
Method in brief: (§1)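 Acute in vivo cholesterol synthesis (AICS) in normal chow-fed rats. Compounds dosed in DMA/PEG solution, 1.0 mg/kg po unless stated otherwise. Synthesis measured as incorporation of [1-14C]acetate into plasma sterols.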

[2] = target: T1, 3-hydroxy-3-methylglutaryl-coenzyme A reductase (Rattus norvegicus) (UniProt P51639); assay: Tested in vivo for the inhibition of cholesterol biosynthesis in chow-fed rats at 1.0 mg/kg.; type: functional, organism-based; set-up: dose 1 mg/kg; method in brief: as §1
T1 sequence (whole entry): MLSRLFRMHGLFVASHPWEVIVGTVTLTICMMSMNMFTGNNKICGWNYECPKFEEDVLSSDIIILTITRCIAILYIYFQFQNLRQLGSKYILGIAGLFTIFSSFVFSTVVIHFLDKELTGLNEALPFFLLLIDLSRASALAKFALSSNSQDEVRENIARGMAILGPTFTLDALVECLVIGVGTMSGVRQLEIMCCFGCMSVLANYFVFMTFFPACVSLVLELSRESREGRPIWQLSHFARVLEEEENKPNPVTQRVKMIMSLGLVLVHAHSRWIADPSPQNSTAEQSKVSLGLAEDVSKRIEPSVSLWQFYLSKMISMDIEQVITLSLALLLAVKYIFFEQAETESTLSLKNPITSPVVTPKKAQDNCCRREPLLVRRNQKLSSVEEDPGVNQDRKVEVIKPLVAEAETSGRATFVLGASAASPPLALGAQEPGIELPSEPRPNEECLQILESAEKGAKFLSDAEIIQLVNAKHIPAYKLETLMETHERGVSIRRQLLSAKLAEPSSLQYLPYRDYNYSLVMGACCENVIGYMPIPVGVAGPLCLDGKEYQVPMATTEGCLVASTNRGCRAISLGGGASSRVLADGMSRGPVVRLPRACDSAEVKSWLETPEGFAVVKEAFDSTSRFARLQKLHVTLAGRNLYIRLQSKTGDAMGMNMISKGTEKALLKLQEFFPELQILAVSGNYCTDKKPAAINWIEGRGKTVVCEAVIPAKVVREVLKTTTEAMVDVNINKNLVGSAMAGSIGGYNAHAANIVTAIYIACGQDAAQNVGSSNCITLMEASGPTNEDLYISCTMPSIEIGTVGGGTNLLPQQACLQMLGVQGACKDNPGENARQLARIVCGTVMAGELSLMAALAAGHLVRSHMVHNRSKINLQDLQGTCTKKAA

Rattus norvegicus [3] = assay: The compound in lactone form was tested in vivo for the inhibition of cholesterol biosynthesis in chow-fed rats at 1.0 mg/kg.; type: functional; method in brief: as §1
Rattus norvegicus [4] = assay: The compound was tested in vivo for the inhibition of cholesterol biosynthesis in chow-fed rats at 1.0 mg/kg; type: functional; method in brief: as §1
Canis familiaris [5] = assay: Hypocholesterolemic activity in Cholestyramine-primed Beagle dogs at dose of 0.3 mg/kg two weeks after.; type: functional, Canis lupus familiaris
Method in brief: (§2)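 Beagle dogs pretreated with cholestyramine resin, then given resin plus inhibitor. Plasma cholesterol read after 2 and 4 weeks of drug treatment. Values are mean percent change from pretreatment values within the same group; significance versus untreated controls at p < 0.05.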

Canis familiaris [6] = assay: Hypocholesterolemic activity in Cholestyramine-primed Beagle dogs at dose of 0.3 mg/kg four weeks after.; type: functional, Canis lupus familiaris; method in brief: as §2
Canis familiaris [7] = assay: Hypocholesterolemic activity in Cholestyramine-primed Beagle dogs at dose of 0.1 mg/kg two weeks after.; type: functional, Canis lupus familiaris; method in brief: as §2
Canis familiaris [8] = assay: Hypocholesterolemic activity in Cholestyramine-primed Beagle dogs at dose of 1.0 mg/kg four weeks after.; type: functional, Canis lupus familiaris; method in brief: as §2
Canis familiaris [9] = assay: Hypocholesterolemic activity in Cholestyramine-primed Beagle dogs at dose of 0.1 mg/kg four weeks after.; type: functional, Canis lupus familiaris; method in brief: as §2
Canis familiaris [10] = assay: Hypocholesterolemic activity in Cholestyramine-primed Beagle dogs at dose of 1.0 mg/kg two weeks after.; type: functional, Canis lupus familiaris; method in brief: as §2
Rattus norvegicus [11] = assay: The compound was tested in vivo for the inhibition of cholesterol biosynthesis in chow-fed rats at 1.0 mg/kg.; type: functional; method in brief: as §1
Rattus norvegicus [12] = assay: The compound form was tested in vivo for the inhibition of cholesterol biosynthesis in chow-fed rats at 1.0 mg/kg; not determined; type: functional; method in brief: as §1

| SMILES | inhibition [2] [%] | further results |
| --- | --- | --- |
| CC(C)c1nn(-c2cnccn2)c(-c2ccc(F)cc2)c1/C=C/[C@@H](O)C[C@@H](O)CC(=O)[O-].[Na+] | 75 | Inhibition (Rattus norvegicus [1]): 91% |
| CC(C)c1nn(-c2ccccn2)c(-c2ccc(F)cc2)c1/C=C/[C@@H](O)C[C@@H](O)CC(=O)O | 98 | inhibition in vivo at 1 mg/kg (Rattus norvegicus [3]): 85% |
| CC(C)c1nn(-c2ccccc2)c(-c2ccc(F)cc2)c1CCC1C[C@@H](O)CC(=O)O1 (some centres undefined) |  | inhibition in vivo at 1 mg/kg (Rattus norvegicus [4]): 54% |
| CC(C)c1nn(-c2ccc3ccccc3n2)c(-c2ccc(F)cc2)c1/C=C/[C@@H](O)C[C@@H](O)CC(=O)O | 69 |  |
| CC(C)c1nn(-c2ccc3ccccc3n2)c(-c2ccc(F)cc2)c1/C=C/[C@@H]1C[C@@H](O)CC(=O)O1 | 75 |  |
| CC(C)c1nn(-c2ccccc2)c(-c2ccc(F)cc2)c1/C=C/[C@@H](O)C[C@@H](O)CC(=O)O | 94 |  |
| CC(C)c1nn(-c2ccccc2)c(-c2ccc(F)cc2)c1CCC(O)C[C@@H](O)CC(=O)O (some centres undefined) | 72 |  |
| CC(C)c1nn(-c2ccccn2)c(-c2ccc(F)cc2)c1CCC(O)C[C@@H](O)CC(=O)O (some centres undefined) | 68 |  |
| CC(C)c1nn(-c2ccccn2)c(-c2ccc(F)cc2)c1CCC1C[C@@H](O)CC(=O)O1 (some centres undefined) | 58 |  |
| CC(C)c1nn(-c2nc3ccccc3s2)c(-c2ccc(F)cc2)c1/C=C/[C@@H](O)C[C@@H](O)CC(=O)O | 51 |  |
| CC(C)c1nn(-c2nc3ccccc3s2)c(-c2ccc(F)cc2)c1/C=C/[C@@H]1C[C@@H](O)CC(=O)O1 | 30 |  |
| O=C(O)C[C@H](O)C[C@H](O)/C=C/c1c(C(F)(F)F)nn(-c2ccccn2)c1-c1ccc(F)cc1 | 81 |  |
| O=C1C[C@H](O)C[C@@H](/C=C/c2c(C(F)(F)F)nn(-c3ccccn3)c2-c2ccc(F)cc2)O1 | 60 |  |
| CC(C)c1nn(-c2ccccn2)c(-c2ccc(F)cc2)c1/C=C/[C@@H]1C[C@@H](O)CC(=O)O1 (stereo in doubt; 10a) | 83 |  |
| CC(C)c1nn(-c2cnccn2)c(-c2ccc(F)cc2)c1/C=C/[C@@H]1C[C@@H](O)CC(=O)O1 (stereo in doubt; 10b) | 80 |  |
| CC(C)c1nn(-c2ccccn2)c(-c2ccc(F)cc2)c1/C=C/[C@@H]1C[C@@H](O)CC(=O)O1 (stereo in doubt; 20a) [listing 1 of 2 here] |  | Change (Canis familiaris [5]): -31%; Change (Canis familiaris [6]): -32%; Change (Canis familiaris [7]): -20%; Change (Canis familiaris [8]): -50%; Change (Canis familiaris [9]): -16%; Change (Canis familiaris [10]): -44% |
| CC(C)c1nn(-c2ccccn2)c(-c2ccc(F)cc2)c1/C=C/[C@@H]1C[C@@H](O)CC(=O)O1 (stereo in doubt; 20a) [listing 2 of 2 here] | 93 |  |
| CC(C)c1nn(-c2cnccn2)c(-c2ccc(F)cc2)c1/C=C/[C@@H]1C[C@@H](O)CC(=O)O1 (stereo in doubt; 20b) | 92 |  |
| CC[C@H](C)C(=O)O[C@H]1C[C@@H](C)C=C2C=C[C@H](C)[C@H](CC[C@@H]3C[C@@H](O)CC(=O)O3)[C@H]21 [LOVASTATIN] |  | Change (Canis familiaris [5]): -10%; Change (Canis familiaris [6]): -2%; Change (Canis familiaris [7]): -7%; Change (Canis familiaris [8]): -17%; inhibition in vivo at 1 mg/kg (Rattus norvegicus [11]): 64%; Change (Canis familiaris [9]): -1%; Change (Canis familiaris [10]): -25% |
| CC[C@H](C)C(=O)O[C@H]1C[C@H](O)C=C2C=C[C@H](C)[C@H](CC[C@@H](O)C[C@@H](O)CC(=O)O)[C@H]21 [PRAVASTATIN] | 48 | inhibition in vivo at 1 mg/kg (Rattus norvegicus [12]): 48% |

— ChEMBL document CHEMBL1126067, “Inhibitors of cholesterol biosynthesis. 6. trans-6-[2-(2-N-heteroaryl-3,5-disubstituted- pyrazol-4-yl)ethyl/ethenyl]tetrahydro-4-hydroxy-2H-pyran-2-ones” (J Med Chem, 1992)
